Laboratory results: ChEMBL document CHEMBL5247575 (J Med Chem, 2018)

Test system: Klebsiella pneumoniae
Experiment: Synergistic antibacterial activity against Klebsiella pneumoniae 660/1568 producing KPC-3 assessed as meropenem MIC at 8 ug/ml by broth microdilution method
Type: functional
Details: dose 8 µg/ml
How it was run: (§1)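 Broth microdilution per CLSI guidelines, using custom frozen panels. […] Each partner drug was also tested alone. MICs were run in triplicate and the modal value is reported.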

Row | Compound | MIC [µg/mL]
1 | N#C[C@@H]1CC[C@@H]2CN1C(=O)N2OS(=O)(=O)[O-].[Na+] | ≤ 0.12

Test system: Klebsiella pneumoniae
Experiment: Synergistic antibacterial activity against Klebsiella pneumoniae 11978 producing OXA-48 assessed as meropenem MIC at 4 ug/ml by broth microdilution method
Type: functional
Details: dose 4 µg/ml
How it was run: as §1

Row | Compound | MIC [µg/mL]
2 | N#C[C@@H]1CC[C@@H]2CN1C(=O)N2OS(=O)(=O)[O-].[Na+] | ≤ 0.12

Test system: Klebsiella pneumoniae
Experiment: Synergistic antibacterial activity against Klebsiella pneumoniae jefferson 1775 producing OXA-48 assessed as meropenem MIC at 4 ug/ml by broth microdilution method
Type: functional
Details: dose 4 µg/ml

Row | Compound | MIC [µg/mL]
3 | N#C[C@@H]1CC[C@@H]2CN1C(=O)N2OS(=O)(=O)[O-].[Na+] | ≤ 0.12

Test system: Klebsiella pneumoniae
Experiment: Synergistic antibacterial activity against Klebsiella pneumoniae 729/1679 producing KPC-3 assessed as meropenem MIC at 8 ug/ml by broth microdilution method
Type: functional
Details: dose 8 µg/ml
How it was run: as §1

Row | Compound | MIC [µg/mL]
4 | N#C[C@@H]1CC[C@@H]2CN1C(=O)N2OS(=O)(=O)[O-].[Na+] | ≤ 0.12

Test system: Bacteria
Experiment: Inhibition of bacteria KPC-2 assessed as second order rate constant K2/K using nitrocefin as substrate
Details: not given
How it was run: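 Steady-state kinetics, 10 mM phosphate-buffered saline pH 7.4. Progress curves recorded with fixed enzyme and nitrocefin and increasing nM inhibitor. Each curve fitted to a time-course equation to give k_obs. k2/K derived from these and corrected for nitrocefin concentration relative to its Km.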

Row | Compound | K
5 | N#C[C@@H]1CC[C@@H]2CN1C(=O)N2OS(=O)(=O)[O-].[Na+] | 2.4 10^5/M/s

Test system: Acinetobacter baumannii
Experiment: Synergistic antibacterial activity against Acinetobacter baumannii PR408 producing OXA-24/40 assessed as meropenem MIC at 8 ug/ml by broth microdilution method
Type: functional
Details: dose 8 µg/ml

Row | Compound | MIC [µg/mL]
6 | N#C[C@@H]1CC[C@@H]2CN1C(=O)N2OS(=O)(=O)[O-].[Na+] | > 16

Test system: Klebsiella pneumoniae
Experiment: Synergistic antibacterial activity against Klebsiella pneumoniae jefferson 1775 producing OXA-48 assessed as cefepime MIC at 4 ug/ml by broth microdilution method
Type: functional
Details: dose 4 µg/ml

Row | Compound | MIC [µg/mL]
7 | N#C[C@@H]1CC[C@@H]2CN1C(=O)N2OS(=O)(=O)[O-].[Na+] | ≤ 0.12

Test system: Escherichia coli
Experiment: Synergistic antibacterial activity against Escherichia coli DH10B transfected with pBC SK (-) KPC-2 assessed as meropenem MIC at 4 ug/ml by broth microdilution method
Type: functional
Details: dose 4 µg/ml

Row | Compound | MIC [µg/mL]
8 | N#C[C@@H]1CC[C@@H]2CN1C(=O)N2OS(=O)(=O)[O-].[Na+] | ≤ 0.12

Test system: Acinetobacter baumannii
Experiment: Synergistic antibacterial activity against Acinetobacter baumannii PR476 producing OXA-24/40 assessed as cefepime MIC at 4 ug/ml by broth microdilution method
Type: functional
Details: dose 4 µg/ml

Row | Compound | MIC [µg/mL]
9 | N#C[C@@H]1CC[C@@H]2CN1C(=O)N2OS(=O)(=O)[O-].[Na+] | 2

Test system: Escherichia coli
Experiment: Synergistic antibacterial activity against Escherichia coli DH10B transfected with pBR322-catI-KPC-2 assessed as meropenem MIC at 8 ug/ml by broth microdilution method
Type: functional
Details: dose 8 µg/ml
How it was run: as §1

Row | Compound | MIC [µg/mL]
10 | N#C[C@@H]1CC[C@@H]2CN1C(=O)N2OS(=O)(=O)[O-].[Na+] | ≤ 0.12

Test system: Klebsiella pneumoniae
Experiment: Synergistic antibacterial activity against Klebsiella pneumoniae 977/1916 producing KPC-3 assessed as cefepime MIC at 8 ug/ml by broth microdilution method
Type: functional
Details: dose 8 µg/ml

Row | Compound | MIC [µg/mL]
11 | N#C[C@@H]1CC[C@@H]2CN1C(=O)N2OS(=O)(=O)[O-].[Na+] | ≤ 0.12

Test system: Klebsiella pneumoniae
Experiment: Synergistic antibacterial activity against Klebsiella pneumoniae 1398/2291 producing KPC-3 assessed as cefepime MIC at 8 ug/ml by broth microdilution method
Type: functional
Details: dose 8 µg/ml
How it was run: as §1

Row | Compound | MIC [µg/mL]
12 | N#C[C@@H]1CC[C@@H]2CN1C(=O)N2OS(=O)(=O)[O-].[Na+] | 0.25

Test system: Klebsiella pneumoniae
Experiment: Synergistic antibacterial activity against Klebsiella pneumoniae 660/1568 producing KPC-3 assessed as cefepime MIC at 4 ug/ml by broth microdilution method
Type: functional
Details: dose 4 µg/ml
How it was run: as §1

Row | Compound | MIC [µg/mL]
13 | N#C[C@@H]1CC[C@@H]2CN1C(=O)N2OS(=O)(=O)[O-].[Na+] | 0.25

Test system: Klebsiella pneumoniae
Experiment: Synergistic antibacterial activity against Klebsiella pneumoniae NY BS producing OXA-232 assessed as cefepime MIC at 8 ug/ml by broth microdilution method
Type: functional
Details: dose 8 µg/ml

Row | Compound | MIC [µg/mL]
14 | N#C[C@@H]1CC[C@@H]2CN1C(=O)N2OS(=O)(=O)[O-].[Na+] | 1

Test system: Bacteria
Experiment: Inhibition of bacteria ADC-7 assessed as Koff rate using nitrocefin as substrate incubated for 30 mins
Details: not given

Row | Compound | K
15 | N#C[C@@H]1CC[C@@H]2CN1C(=O)N2OS(=O)(=O)[O-].[Na+] | 1 10^-3/s

Test system: Acinetobacter baumannii
Experiment: Synergistic antibacterial activity against Acinetobacter baumannii PR476 producing OXA-24/40 assessed as meropenem MIC at 8 ug/ml by broth microdilution method
Type: functional
Details: dose 8 µg/ml

Row | Compound | MIC [µg/mL]
16 | N#C[C@@H]1CC[C@@H]2CN1C(=O)N2OS(=O)(=O)[O-].[Na+] | 0.25

Test system: Klebsiella pneumoniae
Experiment: Synergistic antibacterial activity against Klebsiella pneumoniae 1315/2198 producing KPC-3 assessed as cefepime MIC at 8 ug/ml by broth microdilution method
Type: functional
Details: dose 8 µg/ml
How it was run: as §1

Row | Compound | MIC [µg/mL]
17 | N#C[C@@H]1CC[C@@H]2CN1C(=O)N2OS(=O)(=O)[O-].[Na+] | 0.25

Test system: Pseudomonas aeruginosa
Experiment: Synergistic antibacterial activity against Pseudomonas aeruginosa 795 assessed as cefepime MIC at 4 ug/ml by broth microdilution method
Type: functional
Details: dose 4 µg/ml

Row | Compound | MIC [µg/mL]
18 | N#C[C@@H]1CC[C@@H]2CN1C(=O)N2OS(=O)(=O)[O-].[Na+] | > 16

Test system: Klebsiella pneumoniae
Experiment: Synergistic antibacterial activity against Klebsiella pneumoniae 729/1679 producing KPC-3 assessed as meropenem MIC at 4 ug/ml by broth microdilution method
Type: functional
Details: dose 4 µg/ml
How it was run: as §1

Row | Compound | MIC [µg/mL]
19 | N#C[C@@H]1CC[C@@H]2CN1C(=O)N2OS(=O)(=O)[O-].[Na+] | ≤ 0.12

Test system: Escherichia coli
Experiment: Synergistic antibacterial activity against Escherichia coli DH10B assessed as meropenem MIC at 4 ug/ml by broth microdilution method
Type: functional
Details: dose 4 µg/ml

Row | Compound | MIC [µg/mL]
20 | N#C[C@@H]1CC[C@@H]2CN1C(=O)N2OS(=O)(=O)[O-].[Na+] | ≤ 0.12
